Data taken from publication PMC10825549 (JID Innovations, 2023).

Legend:
CYP2D6 = CYP2D6 (Homo sapiens, UniProt P10635); experiment: Cytochrome P450 phenotyping; format: in vitro ADME; conditions: recombinant human CYP2D6; with NADPH; 30 minutes; n = 1
How it was run: (§1)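 Recombinant human CYPs prepared at CYP1A2 200 nM, CYP2B6/2C8 250 nM, CYP2C9 100 nM, CYP2D6 50 nM. Test compound added as 2 μM DMSO dosing solution on ice. Plate prewarmed, then 8 mM NADPH solution or blank buffer added. Incubation 60 min (1A2, 2B6, 2C8) or 30 min (2C9, 2D6). Stopped with acetonitrile plus internal standard; supernatant by LC-MS/MS; n = 1.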

CYP2C9 = CYP2C9 (Homo sapiens, UniProt P11712); experiment: Cytochrome P450 phenotyping; format: in vitro ADME; conditions: recombinant human CYP2C9; with NADPH; 30 minutes; n = 1
CYP2C9, sequence (P11712 whole entry): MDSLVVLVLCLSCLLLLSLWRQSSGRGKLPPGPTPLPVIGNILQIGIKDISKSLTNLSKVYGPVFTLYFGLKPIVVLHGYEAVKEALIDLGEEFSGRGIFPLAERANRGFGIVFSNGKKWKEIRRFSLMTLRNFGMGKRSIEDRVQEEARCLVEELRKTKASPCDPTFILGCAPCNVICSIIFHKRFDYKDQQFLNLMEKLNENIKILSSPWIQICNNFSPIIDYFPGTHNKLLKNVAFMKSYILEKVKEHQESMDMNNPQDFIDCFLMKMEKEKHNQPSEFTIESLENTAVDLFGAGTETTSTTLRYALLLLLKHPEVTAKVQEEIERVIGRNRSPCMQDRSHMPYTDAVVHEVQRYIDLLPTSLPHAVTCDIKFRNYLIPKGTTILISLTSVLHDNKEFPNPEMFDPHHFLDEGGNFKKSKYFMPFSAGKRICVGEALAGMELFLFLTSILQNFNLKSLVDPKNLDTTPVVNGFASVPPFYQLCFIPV
How it was run: as §1

CYP3A4 = CYP3A4 (Homo sapiens, UniProt P08684); experiment: Cytochrome P450 phenotyping; format: in vitro ADME; conditions: recombinant human CYP3A4; with NADPH; 30 minutes; n = 1
CYP3A4, sequence (P08684 whole entry): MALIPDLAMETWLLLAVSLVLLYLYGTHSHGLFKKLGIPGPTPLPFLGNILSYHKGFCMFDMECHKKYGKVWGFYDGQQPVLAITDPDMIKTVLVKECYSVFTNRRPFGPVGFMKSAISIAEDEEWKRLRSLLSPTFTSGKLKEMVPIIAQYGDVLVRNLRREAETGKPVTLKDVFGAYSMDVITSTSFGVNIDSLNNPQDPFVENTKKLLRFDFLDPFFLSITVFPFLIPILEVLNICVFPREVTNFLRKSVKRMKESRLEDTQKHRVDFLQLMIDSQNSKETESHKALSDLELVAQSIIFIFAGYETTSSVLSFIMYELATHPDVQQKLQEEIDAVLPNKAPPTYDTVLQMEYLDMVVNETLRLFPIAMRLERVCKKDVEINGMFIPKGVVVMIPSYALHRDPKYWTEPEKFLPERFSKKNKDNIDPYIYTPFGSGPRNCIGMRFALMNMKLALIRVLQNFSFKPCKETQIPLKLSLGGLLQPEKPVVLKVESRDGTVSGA
How it was run: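 Recombinant human CYP3A4 was prepared at 100 nM, and a 2 μM dosing solution of test compound in DMSO was added on ice. After prewarming, 8 mM NADPH solution or blank buffer was added for 30 minutes. Acetonitrile with internal standard stopped the reaction. The plate was shaken and centrifuged, and the supernatant was analysed by LC-MS/MS; n = 1.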

CYP2C8 = CYP2C8 (Homo sapiens, UniProt P10632); experiment: Cytochrome P450 phenotyping; format: in vitro ADME; conditions: recombinant human CYP2C8; with NADPH; 60 minutes; n = 1
CYP2C8, sequence (P10632 whole entry): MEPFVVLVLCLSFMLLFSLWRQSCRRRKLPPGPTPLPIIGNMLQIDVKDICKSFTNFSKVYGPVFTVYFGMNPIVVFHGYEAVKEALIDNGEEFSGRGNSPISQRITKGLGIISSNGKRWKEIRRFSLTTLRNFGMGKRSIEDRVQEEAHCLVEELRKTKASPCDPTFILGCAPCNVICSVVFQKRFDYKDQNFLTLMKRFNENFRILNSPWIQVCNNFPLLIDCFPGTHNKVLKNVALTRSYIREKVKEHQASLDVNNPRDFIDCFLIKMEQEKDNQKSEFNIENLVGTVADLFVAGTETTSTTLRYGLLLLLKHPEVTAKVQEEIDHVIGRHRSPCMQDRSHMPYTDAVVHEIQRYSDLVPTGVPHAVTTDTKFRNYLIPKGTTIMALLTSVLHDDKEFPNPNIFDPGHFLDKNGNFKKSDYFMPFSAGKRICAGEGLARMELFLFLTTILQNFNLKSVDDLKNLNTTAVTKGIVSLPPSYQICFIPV
How it was run: as §1

CYP1A2 = CYP1A2 (Homo sapiens, UniProt P05177); experiment: Cytochrome P450 phenotyping; format: in vitro ADME; conditions: recombinant human CYP1A2; with NADPH; 60 minutes; n = 1
CYP1A2, sequence (P05177 whole entry): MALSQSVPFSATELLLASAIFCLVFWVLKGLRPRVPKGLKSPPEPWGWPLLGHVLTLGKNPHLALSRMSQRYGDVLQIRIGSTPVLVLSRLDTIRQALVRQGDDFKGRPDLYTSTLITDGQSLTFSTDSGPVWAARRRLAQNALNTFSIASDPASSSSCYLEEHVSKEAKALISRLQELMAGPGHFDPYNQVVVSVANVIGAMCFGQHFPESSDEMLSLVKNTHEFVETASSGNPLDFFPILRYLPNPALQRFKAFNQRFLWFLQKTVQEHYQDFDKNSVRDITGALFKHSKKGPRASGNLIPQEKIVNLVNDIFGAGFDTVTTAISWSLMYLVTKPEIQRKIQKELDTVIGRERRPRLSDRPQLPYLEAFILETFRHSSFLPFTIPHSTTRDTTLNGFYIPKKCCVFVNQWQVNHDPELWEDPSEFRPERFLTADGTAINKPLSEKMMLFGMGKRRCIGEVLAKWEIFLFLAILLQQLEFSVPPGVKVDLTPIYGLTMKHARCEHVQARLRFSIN
How it was run: as §1

IFN-γ = experiment: Human whole blood potency, blockade of IFN-γ; format: cell-based; conditions: unpublished data
IL-4 = experiment: Human whole blood potency, blockade of IL-4; format: cell-based; conditions: unpublished data

CYP2D6, sequence (P10635 whole entry): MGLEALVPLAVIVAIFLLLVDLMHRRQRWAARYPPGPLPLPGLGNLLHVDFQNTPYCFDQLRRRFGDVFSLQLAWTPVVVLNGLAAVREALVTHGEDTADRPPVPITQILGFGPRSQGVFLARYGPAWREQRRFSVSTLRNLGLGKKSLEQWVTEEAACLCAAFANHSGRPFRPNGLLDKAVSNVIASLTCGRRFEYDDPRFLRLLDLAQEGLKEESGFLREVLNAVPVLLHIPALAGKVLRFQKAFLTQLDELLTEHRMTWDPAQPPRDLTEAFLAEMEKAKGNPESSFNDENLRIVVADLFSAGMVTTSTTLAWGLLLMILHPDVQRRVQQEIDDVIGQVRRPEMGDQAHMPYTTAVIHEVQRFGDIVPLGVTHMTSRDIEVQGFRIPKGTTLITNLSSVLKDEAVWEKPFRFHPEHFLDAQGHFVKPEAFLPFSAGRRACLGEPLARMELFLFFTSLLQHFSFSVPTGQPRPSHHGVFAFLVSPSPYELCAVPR

CCc1cccc2cc(C(O)CNC(C)(C)C)oc12 (stereo not shown) [bufuralol]
Percentage Remaining (CYP2D6): 2.48%

O=C(O)Cc1ccccc1Nc1c(Cl)cccc1Cl [diclofenac]
Percentage Remaining (CYP2C9): 2.83%

Cc1ncc2n1-c1ccc(Cl)cc1C(c1ccccc1F)=NC2 [midazolam, reference compound]
Percentage Remaining (CYP3A4): 0.252%

CC(=O)O[C@H]1C(=O)[C@@]2(C)[C@H]([C@H](OC(=O)c3ccccc3)[C@]3(O)C[C@H](OC(=O)[C@H](O)[C@@H](NC(=O)c4ccccc4)c4ccccc4)C(C)=C1C3(C)C)[C@]1(OC(C)=O)CO[C@@H]1C[C@@H]2O [paclitaxel, reference compound]
Percentage Remaining (CYP2C8): 0.852%

CCOc1ccc(NC(C)=O)cc1 [phenacetin, reference compound]
Percentage Remaining (CYP1A2): 15.1%

N#CC[C@H](C1CCCC1)n1cc(-c2ncnc3[nH]ccc23)cn1 [ruxolitinib]
level required for blockade of IFN-γ (human whole blood potency) (IFN-γ): 305 nM
level required for blockade of IL-4 (human whole blood potency) (IL-4): 564 nM
